Compound activity as filed in PubChem.
Lmaj promast = inhibitors of Leishmania major promastigote growth; inhibition, % at 10 µM; Leishmania major promastigotes, resazurin fluorescence viability; 9% of 200,000 active; in the data active = inhibition above about 50%;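 also: promastigotes grown with compound for 44 hours at 28 °C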
T cruzi repl = blocks replication of Trypanosoma cruzi; 1.4% of 300,000 active; AID 1885; T. cruzi beta-gal in NIH3T3, luminescence, 90 h; inhibition, % (concentration not given with the values);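 active = mean inhibition across valid replicates above about 55%, limit read from the data; inconclusive = mean below that limit but half or more replicates reach it; inactive = mean below it, under half of replicates reach it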;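 also: signal also drops with host cell toxicity which is not excluded here; 0% = plate median of DMSO wells and 100% = zero luminescence signal; higher percent means less beta-gal luminescence so fewer parasites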
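Test system: β-gal T. cruzi (Tulahuen C4) inside NIH/3T3 cells / Quantity: 5,000 cells/well / Measured by: luminescence from GalScreen with 0.05% NP40, read after 60 min / Medium: DMEM plus 2% FBS / Measure: parasite load inhibition, % / Reagent: Tulahuen C4 trypomastigotes, 5000/well / Schedule: co-culture of at least 90 h after 3 h attachment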
Calb FLC = affects C. albicans growth with fluconazole. C. albicans CaCi-2 + fluconazole, Alamar Blue growth, 48 h. growth inhibition, % (concentration not given with the values). 0.57% of 300,000 active. AID 1979;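 active = growth inhibition above about 58% in most replicates, limit read from the data, passing the limit was not always enough; inconclusive = exactly half the replicates above a set limit; inactive = most replicates below a set limit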;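 also: all wells also contain fluconazole at 8 µg/ml as a sub-toxic cotreatment; 0% = median of DMSO wells and 100% = median of geldanamycin control wells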
NLRP3 yeast inh = NALP3 inhibition in yeast | Yeast reconstituted NLRP3/ASC/caspase-1, beta-gal luminescence, 24 h | inhibition, % at 10 µM | 0.39% of 330,000 active | AID 2825;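 active = inhibition of 50% or more; inactive = inhibition below 50%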;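 also: plate controls were induced DMSO wells for no effect and uninduced yeast grown without galactose for full effect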
NALP1 inh = inhibitors of NALP1 inflammasome in yeast. S. cerevisiae NALP1/ASC/caspase-1 growth, X-gal OD620, 72 h. inhibition, % at 10 µM. 0.61% of 280,000 active. AID 2071; in the data active = inhibition mostly above about 24%, no sharp cut-off; inactive = mostly below about 32%
PolyA inh = yeast polyadenylation inhibition; S. cerevisiae SKY197-pL101 polyadenylation reporter, beta-gal luminescence; efflux-impaired pdr1/pdr3 knockout yeast; score 100 = 6 SD above DMSO; 0.02% of 300,000 active; activity score, % at 12 µM;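 active = lowest replicate activity score at least 50, where 100 means six control SD above control mean; inconclusive = lowest score under 50 but half or more replicates reach 50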;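 also: yeast exposed to compound for 9 h at 30 °C; higher score means more reporter readthrough which indicates perturbed polyadenylation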
* marks the source's active call; other numbers are inactive results. Only a selection was taken, and hits are over-represented in it overall.

How did N#Cc1cnn2c3c(cnc12)C(=O)N1CCc2ccccc2C1C3 (configuration not stated) do in these assays?
Lmaj promast: 9.1; T cruzi repl: 3.5; Calb FLC: -4.5; NLRP3 yeast inh: 12.9; NALP1 inh: -9.9; PolyA inh: 9.7

Results for CC1CC(=O)C(C2c3ccccc3CCN2C(=O)CCl)C(=O)C1 (configuration not stated) ?
Lmaj promast: 50.5*; T cruzi repl: -10.0; Calb FLC: -0.5; NLRP3 yeast inh: -13.6; NALP1 inh: 20.3; PolyA inh: 6.0

How did CC(C)C(NC=C1C(=O)OC(C)(C)OC1=O)C(=O)O (configuration not stated) do in these assays?
Lmaj promast: -3.3; T cruzi repl: -10.2; Calb FLC: 32.5; NLRP3 yeast inh: -1.2; NALP1 inh: 25.3; PolyA inh: 12.8

What do the screens show for `Cc1ccc(-c2nc3ncccc3o2)cc1NC(=O)CC(C)C`?
Lmaj promast: 92.4*; T cruzi repl: 0.5; Calb FLC: 4.7; NLRP3 yeast inh: -1.6; NALP1 inh: 23.1; PolyA inh: -1.6

What do the screens show for `CCCCNC(=O)c1ccccc1NC(=O)CCC`?
Lmaj promast: -1.6; T cruzi repl: 1.8; Calb FLC: -17.7; NLRP3 yeast inh: 24.8; NALP1 inh: -2.9; PolyA inh: -19.6

Results for COc1ccc2c(c1)Cc1sc(NC(=O)c3cccnc3)nc1-2 ?
Lmaj promast: 55.0*; T cruzi repl: -30.7; Calb FLC: -1.2; NLRP3 yeast inh: 18.0; NALP1 inh: 6.5; PolyA inh: -4.5

What do the screens show for `CN(C)c1ccc(/C=C/C(=O)c2ccccc2)cc1[N+](=O)[O-]`?
Lmaj promast: 99.8*; T cruzi repl: -2.4; Calb FLC: -2.2; NLRP3 yeast inh: 21.2; NALP1 inh: 25.1; PolyA inh: -28.5

Results for Cc1c(C(=O)Nc2ccc3c(c2)OCCO3)sc2nc(-c3ccccc3)cn12 ?
Lmaj promast: 56.0*; T cruzi repl: 22.5; Calb FLC: -5.2; NLRP3 yeast inh: 21.6; NALP1 inh: 0.2; PolyA inh: 1.7

What do the screens show for `Oc1c(CNc2ccccc2)cc(COCc2ccccc2)c2cccnc12`?
NLRP3 yeast inh: 13.5

Results for CCCCN(Cc1ccccc1)S(=O)(=O)c1cc(Br)cc2c1N(C(C)=O)C(C)C2 (configuration not stated) ?
Lmaj promast: 98.2*; T cruzi repl: 45.6; Calb FLC: -8.7; NLRP3 yeast inh: 21.8; NALP1 inh: 27.4; PolyA inh: -1.9

Results for Cc1ccc(O)c(C(=O)c2cnc3c(c2)c(C)nn3-c2ccccc2)c1 ?
Lmaj promast: 76.8*; T cruzi repl: -19.9; Calb FLC: 0.6; NLRP3 yeast inh: 30.5; NALP1 inh: 29.7; PolyA inh: -0.7

Results for CN(C)CCCNc1oc(-c2ccc(Cl)cc2)nc1C#N ?
Lmaj promast: 82.9*; T cruzi repl: 2.8; Calb FLC: -3.1; NLRP3 yeast inh: 9.2; NALP1 inh: 22.5; PolyA inh: -1.2

Results for O=S(=O)(O)c1nc2ccccc2n1Cc1cccc2ccccc12 ?
T cruzi repl: -9.7; Calb FLC: 9.0; NLRP3 yeast inh: -8.3; NALP1 inh: 18.8; PolyA inh: 8.8

Results for CCOC(=O)C1(CCOc2ccccc2)CCN(Cc2cc(OC)c3c(c2)OCO3)CC1 ?
Lmaj promast: 84.5*; T cruzi repl: 60.4*; Calb FLC: inconclusive; NLRP3 yeast inh: 10.9; NALP1 inh: 20.4; PolyA inh: -12.1

How did CCOC(=O)NC(NC(=S)Nc1ccc(OC)cc1)C(Cl)(Cl)Cl (configuration not stated) do in these assays?
Lmaj promast: 1.5; T cruzi repl: -10.3; Calb FLC: -16.8; NLRP3 yeast inh: 5.3; NALP1 inh: 33.3; PolyA inh: 1.0

Results for COCCN1CC(CNC(=O)c2cc(COc3ccc(C)c(C)c3)on2)CC1=O (configuration not stated) ?
T cruzi repl: -14.9; Calb FLC: 2.0; NLRP3 yeast inh: 13.7; NALP1 inh: 25.7; PolyA inh: -2.6

What do the screens show for `O=C(N/N=C\c1ccco1)Nc1cccc(Cl)c1`?
Lmaj promast: 62.5*; T cruzi repl: 0.0; Calb FLC: 10.6; NLRP3 yeast inh: 19.4; NALP1 inh: 39.6; PolyA inh: 9.7

Results for CCOC(=O)Cc1csc(NC(=O)Cc2ccc(Br)cc2)n1 ?
T cruzi repl: -2.9; Calb FLC: -10.1; NLRP3 yeast inh: 26.5; NALP1 inh: 35.4*; PolyA inh: 10.9

How did COc1ccc(C2N(S(=O)(=O)c3ccccc3)CCN2S(=O)(=O)c2ccc(C)cc2)cc1 (configuration not stated) do in these assays?
Lmaj promast: 99.8*; T cruzi repl: 35.2; Calb FLC: 3.2; NLRP3 yeast inh: -2.3; NALP1 inh: 28.6; PolyA inh: -8.5

Results for COc1ccc(S(=O)(=O)N(CC(=O)NCc2ccncc2)c2cc(C)cc(C)c2)cc1OC ?
T cruzi repl: -0.5; Calb FLC: -2.2; NLRP3 yeast inh: 10.1; NALP1 inh: 8.1; PolyA inh: 0.3

What do the screens show for `COCc1cc(C)nc(SCC(=O)Nc2cc(C(F)(F)F)ccc2N2CCOCC2)c1C#N`?
T cruzi repl: 67.1*; Calb FLC: 26.1; NLRP3 yeast inh: 17.4; NALP1 inh: 3.0; PolyA inh: 10.1

What do the screens show for `O=C(NNC(=S)Nc1ccccc1)c1cc(-c2cccnc2)nc2ccccc12`?
Lmaj promast: 0.6; T cruzi repl: -11.7; Calb FLC: 4.9; NLRP3 yeast inh: 25.4; NALP1 inh: -2.7; PolyA inh: 3.5

What do the screens show for `COc1ccc(/C=N/NC(=O)c2ccncc2)cc1Cn1nc([N+](=O)[O-])c(Br)c1C`?
Lmaj promast: 1.9; T cruzi repl: 19.1; Calb FLC: -20.7; NLRP3 yeast inh: 14.0; NALP1 inh: -7.3; PolyA inh: 12.0

What do the screens show for `O=C(c1ccc([N+](=O)[O-])s1)N1CCN(c2ccccc2)CC1`?
Lmaj promast: 49.9; T cruzi repl: 69.5*; Calb FLC: -8.8; NLRP3 yeast inh: 11.7; NALP1 inh: 24.6; PolyA inh: -2.7

Results for NC(=O)CSc1nc2ccccc2c(=O)n1CCc1ccccc1 ?
T cruzi repl: -10.1; Calb FLC: 0.4; NLRP3 yeast inh: 11.9; NALP1 inh: 4.4; PolyA inh: 4.3

What do the screens show for `COC(=O)CN(c1cc(OC)ccc1OC)S(=O)(=O)c1ccc(OC)c(OC)c1`?
Lmaj promast: -4.7; T cruzi repl: -4.0; Calb FLC: -7.7; NLRP3 yeast inh: 14.7; NALP1 inh: 28.8*; PolyA inh: 5.8

Results for O=C(Nc1ccc(Br)cc1)c1cccc(-n2cnnn2)c1 ?
T cruzi repl: -0.5; Calb FLC: 2.7; NLRP3 yeast inh: 11.4; NALP1 inh: 15.6; PolyA inh: -3.0

How did Cc1ccc(NC(=O)CCC(=O)N/N=C/c2ccc([N+](=O)[O-])o2)cc1C do in these assays?
T cruzi repl: 60.6*; Calb FLC: 7.2; NLRP3 yeast inh: 15.3; PolyA inh: 8.0
